Screening results from PubChem BioAssay.
Only some compounds are listed: those with a hit (about 1.4% of all), similar ones and a draw of the others.
Fh CTSL1 inh: Fasciola hepatica cathepsin L1 inhibitors, primary screen, counter-screen for PFM18AAP inhibitor project, biochemical, QFRET, fluorogenic peptide substrate. recombinant F. hepatica cathepsin L1, Z-Leu-Arg-MCA fluorescence. inhibition, % at 5.96 µM. 300,000 tested, 0.49% active. AID 1906, 2009;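 active = inhibition above the mean of all tested compounds plus 3 SD, set per screening campaign, cut at about 17% in these data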;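 also: 0% = plate median of test compound wells and 100% = 1 µM Z-Phe-Ala-diazomethylketone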
GSTO1 inh: inhibitors of recombinant GSTO1, primary screen, counter-screen for RBBP9 inhibitor project, biochemical, fluorescence polarization; inhibition, % at 5.96 µM; 300,000 tested, 1.1% active; activity-based probe fluorescence polarization;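 active = inhibition above the campaign mean inhibition plus 3 SD, cut at about 35% in these data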;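 also: 0% = GSTO1-1 with DMSO and 100% = wells lacking GSTO1-1 enzyme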
Target sequence (P78417 whole entry, looked up): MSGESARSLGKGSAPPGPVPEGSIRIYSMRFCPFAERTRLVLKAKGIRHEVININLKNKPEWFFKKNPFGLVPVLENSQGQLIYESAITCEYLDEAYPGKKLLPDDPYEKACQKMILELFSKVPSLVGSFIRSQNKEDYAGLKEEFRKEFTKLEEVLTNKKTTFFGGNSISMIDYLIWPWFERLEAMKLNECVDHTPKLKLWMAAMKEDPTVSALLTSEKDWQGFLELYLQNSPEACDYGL
TDP2 inh: human TDP2 enzyme inhibitors, primary screen, biochemical, epi absorbance, recombinant enzyme; T5PNP hydrolysis, p-nitrophenol absorbance 415 nm; inhibition, % at 12.8 µM; AID 720702, 2013; 370,000 tested, 0.34% active;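 active = inhibition above the mean of all tested compounds plus 3 SD, set per campaign, cut at about 25% in these data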;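 also: 0% = DMSO with enzyme and 100% = buffer with substrate but no TDP2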
Target sequence (O95551 whole entry, looked up): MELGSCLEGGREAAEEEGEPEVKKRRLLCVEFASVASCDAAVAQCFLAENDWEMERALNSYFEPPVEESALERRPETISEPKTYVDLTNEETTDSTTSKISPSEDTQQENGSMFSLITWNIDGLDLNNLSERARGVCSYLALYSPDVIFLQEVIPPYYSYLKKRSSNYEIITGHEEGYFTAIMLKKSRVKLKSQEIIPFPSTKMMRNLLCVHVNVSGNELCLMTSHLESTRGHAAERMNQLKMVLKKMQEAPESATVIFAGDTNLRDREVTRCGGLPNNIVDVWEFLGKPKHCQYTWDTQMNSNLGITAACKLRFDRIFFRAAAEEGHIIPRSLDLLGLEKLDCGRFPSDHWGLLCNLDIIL
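Read-out basis: percent inhibition. System: recombinant human TDP2. Buffer or medium: Mg2+-containing Tris-HCl buffer, pH 7.5. Repeats: single replicate. Timing: reaction 2 h, 37 °C. Benchmarks: high control without enzyme, low control DMSO plus TDP2. Probe or stimulus: 5 mM T5PNP. Doses: 12.8 µM only. Measured by: epi absorbance of p-nitrophenol freed from T5PNP by hydrolysis.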
PAD4 inh: human PAD4 inhibitors, primary screen, biochemical, fluorescence polarization, 1536-well format; recombinant PAD4, RCA probe fluorescence polarization; 330,000 tested, 0.41% active; AID 485272, 2010; Protein-arginine deiminase type-4 (Homo sapiens), Q9UM07; inhibition, % at 6.36 µM;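 active = percent inhibition above a cutoff equal to the mean of all tested compounds plus 3 SD, cut at about 15% in these data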;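 also: 0% = PAD4 with RCA probe and DMSO and 100% = probe without PAD4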
GSTO1 inh conf: GSTO1 inhibitor hit confirmation, counter-screen for RBBP9 inhibitor project, biochemical, fluorescence polarization, triplicate | inhibition, % at 5.96 µM | shares compounds with GSTO1 inh | recombinant GSTO1, probe fluorescence polarization | 2,400 tested, 54% active;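 active = inhibition above the primary screen's cutoff, its mean inhibition plus 3 SD, cut at about 35% in these data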;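 also: loss of polarization as inhibitors block binding of rhodamine sulfonate ester activity probe; 0% = GSTO1 with DMSO and 100% = wells lacking GSTO1 enzyme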
GSTO1 ABPP inh: inhibitors of purified human GSTO1, late-stage follow-up, biochemical, gel ABPP, SE-Rh probe, percent inhibition; recombinant GSTO1, gel ABPP SE-Rh probe fluorescence; inhibition, % at 1 µM; 130 tested, 30% active; shares compounds with GSTO1 inh;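 active = inhibition of the enzyme GSTO1 above about 75%, limit read from the data; inactive = inhibition below that limit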
PAD4 FP conf: human PAD4 inhibitors, confirmation, biochemical, fluorescence polarization; shares compounds with PAD4 inh; recombinant PAD4, RCA probe fluorescence polarization; inhibition, % at 6.36 µM; 1,200 tested, 28% active; AID 488796, 2010;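 active = mean inhibition across replicates above the hit cutoff set by the earlier primary screen, cut at about 15% in these data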;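 also: inhibitors block active-site labeling by the probe so polarization falls; 0% = PAD4 with probe and DMSO and 100% = probe without PAD4 enzyme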
TDP2 confirm: human TDP2 enzyme inhibitors, retest, confirmation, biochemical, epi absorbance, recombinant enzyme. AID 743263, 2014. inhibition, % at 12.8 µM. 1,100 tested, 22% active. shares compounds with TDP2 inh. absorbance read-out; in the data active = inhibition above about 25%;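 also: 0% = vehicle with enzyme and 100% = no enzyme buffer only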
* hit, by the source's call; . = not tested or not shown.

SMILES | Fh CTSL1 inh | GSTO1 inh | TDP2 inh | PAD4 inh | GSTO1 inh conf | PAD4 FP conf | others
COc1ccc(C[C@@H]2c3cc(O)c(OC)cc3CCN2C)cc1O | 4 | 0 | 14 | 4 | . | .
c1coc(CN2Cc3ccccc3-n3nncc3C2)c1 | . | . | -6 | . | . | .
Cc1[nH]n(-c2ccccc2)c(=O)c1C(c1ccc([N+](=O)[O-])cc1)c1c(C)[nH]n(-c2ccccc2)c1=O | -5 | 59* | . | 66* | . | -18
COc1cc2c(cc1O)C[C@H]1c3c(cc(O)c(OC)c3-2)CCN1C | 1 | 5 | -7 | -9 | . | .
CN(C)C(=O)Oc1cccc2c(OC(=O)N(C)C)cccc12 | 0 | 8 | 2 | 24* | . | 7
CC(C)NC(=O)c1ccc(N2CC3CC(C2)c2cccc(=O)n2C3)c([N+](=O)[O-])c1 (centres undefined) | -2 | 6 | 4 | 4 | . | .
COc1cc2c(cc1O)[C@@H]1Cc3ccc(OC)c(O)c3CN1CC2 | 65* | 69* | 54* | -6 | 6 | . | TDP2 confirm=38*
COc1ccc(OC)c(N2C(=O)NC(=O)/C(=C\c3ccc([N+](=O)[O-])s3)C2=O)c1 | 6 | 40* | 28* | -26 | 26 | . | TDP2 confirm=18
C=CCn1c(O)c(C(CC)=Nc2ccc3c(c2)CCC3)c(=O)[nH]c1=O | 11 | 4 | 3 | 4 | . | .
Nc1c(C(=O)OCc2ccccc2)c2nc3ccccc3nc2n1Cc1cccs1 | 1 | 51* | 25* | 25* | 30 | -4 | TDP2 confirm=-3
CCCCn1c(O)c(C(CC)=NCCCn2ccnc2)c(=O)[nH]c1=O | 3 | 10 | 3 | 1 | . | .
Cn1ncnc2c(=O)n(C)c(=O)nc1-2 | 111* | 94* | . | 68* | 92* | 66*
C=CCn1c(O)c(C(CC)=Nc2ccc(N(C)C)cc2)c(=O)[nH]c1=O | -2 | 65* | 7 | 30* | 3 | 9
CN(C)C1CCc2[nH]c3c(F)cc(F)cc3c2C1 (centres undefined) | . | . | 5 | . | . | .
O=c1[nH]c(=S)n(-c2ccccc2F)c(O)c1C=Nc1ccc(N2CCOCC2)cc1 | -2 | 43* | 2 | 17* | . | 3
Nc1ccc2ccc3cccc[n+]3c2c1 | 3 | 33 | -10 | 12 | . | .
c1ccc(-c2[nH]c(-c3ccccc3)[n+](CC3CO3)c2-c2ccccc2)cc1 (centres undefined) | 3 | 84* | -21 | 0 | 84* | . | GSTO1 ABPP inh=36
O=C1c2ccccc2-n2nncc2C2c3cc(Br)ccc3CCN12 (centres undefined) | . | . | 6 | . | . | .
N#CC1(c2ccccc2)CCN(C2CC(=O)N(c3ccc4c(c3)OCO4)C2=O)CC1 (centres undefined) | 0 | -5 | -5 | -4 | . | .
CC(C)(C)OC(=O)c1c(N)n(Cc2ccco2)c2nc3ccccc3nc12 | 7 | 56* | 67* | 19* | 3 | . | TDP2 confirm=-4
Cc1cccc(C)c1-n1nnnc1C(C1CC1)N1CCC2(CC1)C(=O)NCN2c1ccccc1 (centres undefined) | . | . | 8 | . | . | .
Cc1cc2c(C(F)(F)F)cc(=O)oc2c2c1NCCC2 | -3 | -7 | 8 | -3 | . | .
Cc1ccccc1-n1c(O)c(C=Nc2ccc(N(C)C)cc2)c(=O)[nH]c1=O | -1 | 45* | 8 | 9 | 6 | .
CS(=O)(=O)c1ccc(C2=C(CNC(=O)c3cccs3)[C@H]3CC[C@@H](C2)N3Cc2ccco2)cc1 | . | . | 4 | . | . | .
Cc1ccc(-c2nc3ccc(C)cn3c2CC(=O)N(C)C)cc1 | -3 | 8 | 8 | 17* | . | 10
SMILES | Fh CTSL1 inh | GSTO1 inh | TDP2 inh | PAD4 inh | GSTO1 inh conf | PAD4 FP conf | others
COCCCn1c(N)c(C(=O)NCc2ccco2)c2nc3ccccc3nc21 | 4 | 76* | 92* | -5 | 2 | . | TDP2 confirm=15
CCCN(CCC)C(=O)Cc1c(-c2ccc(Cl)cc2)nc2c(Cl)cc(Cl)cn12 | -2 | 5 | 5 | 1 | . | .
C[n+]1c(-c2ccccc2)c2cc(N)ccc2c2ccc(N)cc21 | 31* | 104* | 58* | 81* | 90* | 74* | TDP2 confirm=20
N#CC1(c2ccccc2)CCN(C2CC(=O)N(c3ccc(F)cc3)C2=O)CC1 (centres undefined) | 0 | 3 | 8 | 18* | . | 3
O=C1NC(=O)N(c2ccccc2)C(=O)/C1=C\c1ccc([N+](=O)[O-])s1 | -1 | 35 | -5 | -6 | . | .
COCCNC(=O)c1c(N)n(Cc2ccco2)c2nc3ccccc3nc12 | 1 | 21 | 7 | -7 | . | .
O=C1CC(=O)N(c2cccc(F)c2)C(=O)N1 | -1 | 5 | 9 | 0 | . | .
CCCN1CCc2cc(O)cc3c2[C@H]1Cc1ccc(O)c(O)c1-3 | 5 | 89* | 9 | 18* | 3 | -6
CCCCn1c(NS(=O)(=O)c2ccccc2)c(C(=O)OCC)c2nc3ccccc3nc21 | 0 | 66* | 88* | 63* | 66* | -13 | TDP2 confirm=83*
CNC(=O)C[C@H]1CC[C@@H]2NC[C@H](O)COC[C@H]2O1 | . | . | -6 | . | . | .
O=C1CN=C(c2cccc(Br)c2)c2cc(Br)ccc2N1 | 8 | 6 | 15 | -2 | . | .
C[C@@H]1CN([C@H](C)CO)C(=O)CCCn2nncc2CO[C@H]1CN(C)C(=O)Oc1ccccc1 | . | . | -7 | . | . | .
CCCCn1c(O)c(C(C)=NCCCn2ccnc2)c(=O)[nH]c1=O | 1 | 9 | 0 | 27* | . | 16*
N/C(=N\N=C/c1ccc(-c2ccc(O)c(C(=O)O)c2)o1)N[N+](=O)[O-] | 4 | 40* | 28* | 1 | 57* | . | TDP2 confirm=-2
CN1CCc2cc3c(c4c2C1Cc1ccccc1-4)OCO3 (centres undefined) | 4 | 77* | 23 | 58* | 63* | -12
COC(=O)C1=C(c2cc3ccccc3o2)C[C@@H]2CC[C@H]1N2C(=O)NCc1ccco1 | -1 | -3 | -9 | 2 | . | .
CCC(C)NC(=O)c1c(N)n(CC2CCCO2)c2nc3ccccc3nc12 (centres undefined) | 1 | 38* | 62* | -13 | 58* | . | TDP2 confirm=-1
O=c1cc(C(F)(F)F)c2cc3c4c(c2o1)CCCN4CCC3 | 2 | 14 | -2 | 35* | . | 38*
